According to ChEMBL document CHEMBL1147710, “Synthesis of (2E)-3-{2-[(substituted benzyl)oxy]phenyl}acrylaldehydes as novel anti-inflammatory agents” (Bioorg Med Chem Lett, 2006):

Assays:
Neutrophil [1] = assay: Inhibition of fMLP-induced superoxide formation in Sprague-Dawley rat neutrophil at 10 uM; format: functional
How it was run: (§1)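 Rat (Sprague Dawley) neutrophils were stimulated with fMLP (0.3 µM) plus cytochalasin B (5 µg/mL). Superoxide formed was reported as nmol/10⁶ cells/30 min and percent inhibition versus control. IC50 was derived from the […] concentration series. N = 3.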

Neutrophil [2] = assay: Formation of PMA-induced superoxide in Sprague-Dawley rat neutrophil at 10 uM per 10^6 cells after 30 min; format: functional
How it was run: (§2)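 Superoxide generation by rat (Sprague Dawley) neutrophils stimulated with PMA at 3 nM. Test range 1–30 µM. Readout is superoxide formed in nmol/10⁶ cells/30 min, with percent inhibition versus control. N = 3.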

Neutrophil [3] = assay: Inhibition of PMA-induced superoxide formation in Sprague-Dawley rat neutrophil at 10 uM; format: functional; how it was run: as §2
Neutrophil [4] = assay: Inhibition of PMA-induced superoxide formation in Sprague-Dawley rat neutrophil at 30 uM; format: functional; how it was run: as §2
Neutrophil [5] = assay: Formation of fMLP-induced superoxide in Sprague-Dawley rat neutrophil at 10 uM per 10^6 cells after 30 min; format: functional; how it was run: as §1
Neutrophil [6] = assay: Inhibition of fMLP-induced superoxide formation in Sprague-Dawley rat neutrophil at 30 uM; format: functional; how it was run: as §1
Neutrophil [7] = assay: Formation of fMLP-induced superoxide in Sprague-Dawley rat neutrophil at 30 uM per 10^6 cells after 30 min; format: functional; how it was run: as §1
Neutrophil [8] = assay: Formation of PMA-induced superoxide in Sprague-Dawley rat neutrophil at 30 uM per 10^6 cells after 30 min; format: functional; how it was run: as §2
Neutrophil [9] = assay: Inhibition of fMLP-induced superoxide formation in Sprague-Dawley rat neutrophil at 1 uM; format: functional; how it was run: as §1
Neutrophil [10] = assay: Formation of fMLP-induced superoxide in Sprague-Dawley rat neutrophil at 3 uM per 10^6 cells after 30 min; format: functional; how it was run: as §1
Neutrophil [11] = assay: Formation of fMLP-induced superoxide in Sprague-Dawley rat neutrophil at 1 uM per 10^6 cells after 30 min; format: functional; how it was run: as §1
Neutrophil [12] = assay: Inhibition of fMLP-induced superoxide formation in Sprague-Dawley rat neutrophil at 3 uM; format: functional; how it was run: as §1
Neutrophil [13] = assay: Inhibition of fMLP-induced superoxide formation in Sprague-Dawley rat neutrophil; format: functional, cell-based; how it was run: as §1

## O=C/C=C/c1ccccc1OCc1cccc(Cl)c1Cl
Neutrophil [1]
  inhibition at 10 µM: 17.4%
Neutrophil [2]
  Activity: 6.72 nmol
Neutrophil [3]
  inhibition at 10 µM: 11.2%
Neutrophil [4]
  inhibition at 30 µM: 17.3%
Neutrophil [5]
  Activity: 2.39 nmol
Neutrophil [6]
  inhibition at 30 µM: 39.9%
Neutrophil [7]
  Activity: 1.75 nmol
Neutrophil [8]
  Activity: 6.29 nmol

## COc1ccc(OCc2ccccc2)c(/C=C/C=O)c1
Neutrophil [1]
  inhibition at 10 µM: 81.2%
Neutrophil [2]
  Activity: 9.42 nmol
Neutrophil [3]
  inhibition at 10 µM: -24%
Neutrophil [9]
  inhibition at 1 µM: 26.7%
Neutrophil [4]
  inhibition at 30 µM: -20.9%
Neutrophil [5]
  Activity: 0.53 nmol
Neutrophil [10]
  Activity: 1.37 nmol
Neutrophil [11]
  Activity: 2.09 nmol
Neutrophil [12]
  inhibition at 3 µM: 52.2%
Neutrophil [13]
  IC50: 2.6 µM
Neutrophil [8]
  Activity: 9.19 nmol

## O=C/C=C/c1ccccc1OCc1ccccc1
Neutrophil [1]
  inhibition at 10 µM: 63.7%
Neutrophil [2]
  Activity: 8.61 nmol
Neutrophil [3]
  inhibition at 10 µM: -13.5%
Neutrophil [4]
  inhibition at 30 µM: -23.6%
Neutrophil [5]
  Activity: 1.05 nmol
Neutrophil [6]
  inhibition at 30 µM: 83.2%
Neutrophil [10]
  Activity: 1.96 nmol
Neutrophil [12]
  inhibition at 3 µM: 31.8%
Neutrophil [13]
  IC50: 6.4 µM
Neutrophil [7]
  Activity: 0.48 nmol
Neutrophil [8]
  Activity: 9.39 nmol

## O=C/C=C/c1ccccc1OCc1ccccc1Cl
Neutrophil [1]
  inhibition at 10 µM: 71.4%
Neutrophil [2]
  Activity: 9.86 nmol
Neutrophil [3]
  inhibition at 10 µM: -30.1%
Neutrophil [4]
  inhibition at 30 µM: -10.9%
Neutrophil [5]
  Activity: 0.82 nmol
Neutrophil [6]
  inhibition at 30 µM: 89.7%
Neutrophil [10]
  Activity: 1.69 nmol
Neutrophil [12]
  inhibition at 3 µM: 40.1%
Neutrophil [13]
  IC50: 4.4 µM
Neutrophil [7]
  Activity: 0.29 nmol
Neutrophil [8]
  Activity: 8.39 nmol

## COc1ccc(OCc2ccc(Cl)cc2)c(/C=C/C=N/O)c1
Neutrophil [1]
  inhibition at 10 µM: 27.9%
Neutrophil [2]
  Activity: 11.9 nmol
Neutrophil [3]
  inhibition at 10 µM: -124%
Neutrophil [4]
  inhibition at 30 µM: -132%
Neutrophil [5]
  Activity: 2.53 nmol
Neutrophil [6]
  inhibition at 30 µM: 31.6%
Neutrophil [7]
  Activity: 2.41 nmol
Neutrophil [8]
  Activity: 12.1 nmol

## O=C/C=C/c1ccccc1OCc1cccc(F)c1
Neutrophil [1]
  inhibition at 10 µM: 73%
Neutrophil [2]
  Activity: 8.07 nmol
Neutrophil [3]
  inhibition at 10 µM: -6.2%
Neutrophil [4]
  inhibition at 30 µM: -23.7%
Neutrophil [5]
  Activity: 0.76 nmol
Neutrophil [6]
  inhibition at 30 µM: 83.9%
Neutrophil [10]
  Activity: 1.7 nmol
Neutrophil [12]
  inhibition at 3 µM: 40.3%
Neutrophil [13]
  IC50: 4.5 µM
Neutrophil [7]
  Activity: 0.46 nmol
Neutrophil [8]
  Activity: 9.38 nmol

## Cc1ccc(COc2ccccc2/C=C/C=O)cc1
Neutrophil [1]
  inhibition at 10 µM: 45.1%
Neutrophil [2]
  Activity: 8.53 nmol
Neutrophil [3]
  inhibition at 10 µM: -13.2%
Neutrophil [4]
  inhibition at 30 µM: -25.8%
Neutrophil [5]
  Activity: 1.57 nmol
Neutrophil [6]
  inhibition at 30 µM: 73.2%
Neutrophil [10]
  Activity: 2.24 nmol
Neutrophil [12]
  inhibition at 3 µM: 21.9%
Neutrophil [13]
  IC50: 11 µM
Neutrophil [7]
  Activity: 0.78 nmol
Neutrophil [8]
  Activity: 9.51 nmol

## O=C/C=C/c1ccccc1OCc1ccccc1F
Neutrophil [1]
  inhibition at 10 µM: 75.1%
Neutrophil [2]
  Activity: 9.45 nmol
Neutrophil [3]
  inhibition at 10 µM: -24.1%
Neutrophil [4]
  inhibition at 30 µM: -29.4%
Neutrophil [5]
  Activity: 0.72 nmol
Neutrophil [6]
  inhibition at 30 µM: 87.6%
Neutrophil [10]
  Activity: 1.48 nmol
Neutrophil [12]
  inhibition at 3 µM: 47.5%
Neutrophil [13]
  IC50: 3.3 µM
Neutrophil [7]
  Activity: 0.35 nmol
Neutrophil [8]
  Activity: 9.82 nmol

## O=C/C=C/c1ccccc1OCc1c(Cl)cccc1Cl
Neutrophil [1]
  inhibition at 10 µM: 40.3%
Neutrophil [2]
  Activity: 11.4 nmol
Neutrophil [3]
  inhibition at 10 µM: -50.6%
Neutrophil [4]
  inhibition at 30 µM: -59.2%
Neutrophil [5]
  Activity: 1.71 nmol
Neutrophil [6]
  inhibition at 30 µM: 46.8%
Neutrophil [7]
  Activity: 1.54 nmol
Neutrophil [8]
  Activity: 12 nmol

## COc1ccc(COc2ccccc2/C=C/C=O)cc1
Neutrophil [1]
  inhibition at 10 µM: 71.3%
Neutrophil [2]
  Activity: 9.45 nmol
Neutrophil [3]
  inhibition at 10 µM: -24.5%
Neutrophil [4]
  inhibition at 30 µM: -22.2%
Neutrophil [5]
  Activity: 0.81 nmol
Neutrophil [6]
  inhibition at 30 µM: 88.2%
Neutrophil [10]
  Activity: 1.58 nmol
Neutrophil [12]
  inhibition at 3 µM: 44.6%
Neutrophil [13]
  IC50: 3.8 µM
Neutrophil [7]
  Activity: 0.33 nmol
Neutrophil [8]
  Activity: 9.28 nmol

## O=C/C=C/c1ccccc1OCc1ccc(Cl)cc1Cl
Neutrophil [1]
  inhibition at 10 µM: 24.4%
Neutrophil [2]
  Activity: 9.29 nmol
Neutrophil [3]
  inhibition at 10 µM: -22.7%
Neutrophil [4]
  inhibition at 30 µM: -29.8%
Neutrophil [5]
  Activity: 2.16 nmol
Neutrophil [6]
  inhibition at 30 µM: 39.9%
Neutrophil [7]
  Activity: 1.76 nmol
Neutrophil [8]
  Activity: 9.84 nmol

## COc1ccc(OCc2cccc(Cl)c2)c(/C=C/C=O)c1
Neutrophil [1]
  inhibition at 10 µM: 77.7%
Neutrophil [2]
  Activity: 10.3 nmol
Neutrophil [3]
  inhibition at 10 µM: -35.7%
Neutrophil [9]
  inhibition at 1 µM: 11.4%
Neutrophil [4]
  inhibition at 30 µM: -31.2%
Neutrophil [5]
  Activity: 0.67 nmol
Neutrophil [10]
  Activity: 1.82 nmol
Neutrophil [11]
  Activity: 2.54 nmol
Neutrophil [12]
  inhibition at 3 µM: 36.8%
Neutrophil [13]
  IC50: 4.2 µM
Neutrophil [8]
  Activity: 9.96 nmol

## O=C/C=C/c1ccccc1OCc1ccc(Cl)cc1
Neutrophil [1]
  inhibition at 10 µM: 63.1%
Neutrophil [2]
  Activity: 9.41 nmol
Neutrophil [3]
  inhibition at 10 µM: -23.9%
Neutrophil [4]
  inhibition at 30 µM: -22%
Neutrophil [5]
  Activity: 1.05 nmol
Neutrophil [6]
  inhibition at 30 µM: 86.9%
Neutrophil [10]
  Activity: 2.23 nmol
Neutrophil [12]
  inhibition at 3 µM: 22.4%
Neutrophil [13]
  IC50: 7.4 µM
Neutrophil [7]
  Activity: 0.37 nmol
Neutrophil [8]
  Activity: 9.26 nmol

## O=C/C=C/c1ccccc1OCc1cccc(Cl)c1
Neutrophil [1]
  inhibition at 10 µM: 65.7%
Neutrophil [2]
  Activity: 9.85 nmol
Neutrophil [3]
  inhibition at 10 µM: -30.1%
Neutrophil [4]
  inhibition at 30 µM: -18.7%
Neutrophil [5]
  Activity: 0.99 nmol
Neutrophil [6]
  inhibition at 30 µM: 88%
Neutrophil [10]
  Activity: 2 nmol
Neutrophil [12]
  inhibition at 3 µM: 31.2%
Neutrophil [13]
  IC50: 5.9 µM
Neutrophil [7]
  Activity: 0.34 nmol
Neutrophil [8]
  Activity: 9.06 nmol

## COc1ccc(OCc2ccc(Cl)cc2)c(/C=C/C=O)c1
Neutrophil [1]
  inhibition at 10 µM: 27.1%
Neutrophil [2]
  Activity: 9.39 nmol
Neutrophil [3]
  inhibition at 10 µM: -23.3%
Neutrophil [4]
  inhibition at 30 µM: -25.5%
Neutrophil [5]
  Activity: 2.1 nmol
Neutrophil [6]
  inhibition at 30 µM: 33.4%
Neutrophil [7]
  Activity: 1.9 nmol
Neutrophil [8]
  Activity: 9.55 nmol

## COc1ccc(OCc2ccccc2Cl)c(/C=C/C=N/O)c1
Neutrophil [1]
  inhibition at 10 µM: 40.4%
Neutrophil [2]
  Activity: 5.27 nmol
Neutrophil [3]
  inhibition at 10 µM: 1.5%
Neutrophil [4]
  inhibition at 30 µM: -44.4%
Neutrophil [5]
  Activity: 2.09 nmol
Neutrophil [6]
  inhibition at 30 µM: 77.7%
Neutrophil [10]
  Activity: 2.45 nmol
Neutrophil [12]
  inhibition at 3 µM: 29.5%
Neutrophil [13]
  IC50: 9.5 µM
Neutrophil [7]
  Activity: 0.78 nmol
Neutrophil [8]
  Activity: 7.62 nmol

## COc1ccc(OCc2ccccc2Cl)c(/C=C/C=O)c1
Neutrophil [1]
  inhibition at 10 µM: 34.3%
Neutrophil [2]
  Activity: 8.94 nmol
Neutrophil [3]
  inhibition at 10 µM: -17.5%
Neutrophil [4]
  inhibition at 30 µM: -26.9%
Neutrophil [5]
  Activity: 1.89 nmol
Neutrophil [6]
  inhibition at 30 µM: 40.9%
Neutrophil [7]
  Activity: 1.69 nmol
Neutrophil [8]
  Activity: 9.63 nmol

## COc1ccc(OCc2ccccc2)c(/C=C/C=N/O)c1
Neutrophil [1]
  inhibition at 10 µM: 70%
Neutrophil [2]
  Activity: 4.97 nmol
Neutrophil [3]
  inhibition at 10 µM: 7.6%
Neutrophil [4]
  inhibition at 30 µM: -29.4%
Neutrophil [5]
  Activity: 1.05 nmol
Neutrophil [6]
  inhibition at 30 µM: 86%
Neutrophil [10]
  Activity: 2.03 nmol
Neutrophil [12]
  inhibition at 3 µM: 41.9%
Neutrophil [13]
  IC50: 4.3 µM
Neutrophil [7]
  Activity: 0.48 nmol
Neutrophil [8]
  Activity: 6.9 nmol
